{"data": "Assay results of several laboratories", "observed": "metabolic stability", "species": "human", "sample": "liver microsomes", "note": "Lines come from different studies, so protocols differ."}
{"Structure (SMILES)": "Cc1ccc(OCC(=O)N[C@@H](Cc2c[nH]c3ccccc23)C(=O)OC(C)C)cc1", "concentration": "20 mM", "microsomal CLint": "14.6 µL/min/mg"}
{"Structure (SMILES)": "CC1(C)NC(=O)N(c2ccc(F)c(OC(F)(F)F)c2)C1=O", "microsomal CLint": "< 7 µL/min/mg"}
{"Structure (SMILES)": "COCC(=O)N1CCC[C@H](C(=O)NCc2nc(-c3cccnc3)cs2)C1", "concentration": "0.5 µM", "microsomal CLint": "< 7 µL/min/mg"}
{"Structure (SMILES)": "CC1(C)NC(=O)N(c2ccc(F)c(Br)c2)C1=O", "microsomal CLint": "< 7 µL/min/mg"}
{"Structure (SMILES)": "CN1CCN(c2ccc(-c3ccc4nncc(Nc5ccc(OC(F)(F)F)cc5)c4c3)cc2)CC1", "microsomal CLint": "30 µL/min/mg"}
{"Structure (SMILES)": "O=C(N1CCCCC1)C12CC(c3ccccc3)(C1)C2", "concentration": "2 µM", "pH": "pH 7.4", "microsomal CLint": "24 µL/min/mg"}
{"Structure (SMILES)": "O=c1c2c([nH]c3cccc(Oc4ccc(OC(F)(F)F)cc4)c13)CCCC2", "concentration": "1 µM", "pH": "pH 7.4", "microsomal CLint": "109 µL/min/mg"}
{"Structure (SMILES)": "Cc1cc(N2C(=O)NC(C)(C)C2=O)cc(C(F)(F)F)n1", "microsomal CLint": "< 7 µL/min/mg"}
{"Structure (SMILES)": "N#Cc1ccc(-c2csc(CNC(=O)[C@H]3CCCN(C(=O)N4CCCO4)C3)n2)cc1", "concentration": "0.5 µM", "microsomal CLint": "112 µL/min/mg"}
{"Structure (SMILES)": "CCC(F)(F)c1cc(N2C(=O)NC(C)(C)C2=O)ccc1F", "microsomal CLint": "< 7 µL/min/mg"}
{"Structure (SMILES)": "O=C(NCc1nc(-c2ccccc2)cs1)[C@H]1CCCN(C(=O)COCC2CC2)C1", "concentration": "0.5 µM", "microsomal CLint": "102 µL/min/mg"}
{"Structure (SMILES)": "CONC(=O)c1cccc2c1cc(C)n2-c1nc2c(c(NCc3ccccc3)n1)CCCN2", "concentration": "1 µM", "pH": "pH 7.4", "microsomal CLint": "98.7 µL/min/mg"}
{"Structure (SMILES)": "c1ccc(Oc2ccc(Nc3c4c(nc5ccccc35)CCC4)cc2)cc1", "concentration": "0.5 µM", "microsomal CLint": "31 µL/min/mg"}
{"Structure (SMILES)": "O=c1c2c([nH]c3cc(Oc4ccc(OC(F)(F)F)cc4)c(F)cc13)CCCC2", "concentration": "1 µM", "pH": "pH 7.4", "microsomal CLint": "72.5 µL/min/mg"}
{"Structure (SMILES)": "O=C(NCc1nc(-c2ccccc2)cs1)[C@H]1CCCN(C(=O)[C@H]2CCCO2)C1", "concentration": "0.5 µM", "microsomal CLint": "35 µL/min/mg"}
{"Structure (SMILES)": "Cc1[nH]c(C)c(S(=O)(=O)Nc2ccc(C(F)(F)F)c(Cl)c2Cl)c1C(=O)N1CCC(F)(F)C1", "microsomal CLint": "7.4 µL/min/mg"}
{"Structure (SMILES)": "Cc1ccc(N(C)c2ccc(NC(=O)CN(C)c3cc(F)ccc3N3CCCC3=O)cc2)cc1", "microsomal CLint": "260 µL/min/mg"}
{"Structure (SMILES)": "COCC(=O)N1CCC[C@H](C(=O)NCc2nc(-c3ccc(C(F)(F)F)cc3)cs2)C1", "concentration": "0.5 µM", "microsomal CLint": "37 µL/min/mg"}
{"Structure (SMILES)": "CNc1ccc(C(N)=O)cn1", "concentration": "1 µM", "pH": "pH 7.4", "microsomal CLint": "< 3 µL/min/mg"}
{"Structure (SMILES)": "COc1ccc(Cn2cc(CO[C@@H]3O[C@H]4[C@H](OC[C@H]4O)[C@H]3O)nn2)cc1", "microsomal CLint": "< 14.4 µL/min/mg"}
{"Structure (SMILES)": "CC1(C)CCC(C(=O)NCc2nc(-c3ccc(C#N)cc3)cs2)CN1C(=O)COCCF (racemic)", "concentration": "0.5 µM", "microsomal CLint": "219 µL/min/mg"}
{"Structure (SMILES)": "Cc1ccc(N(C)c2ccc(NC(=O)CN(C)c3cccnc3N3CCCC3=O)cc2)cc1", "microsomal CLint": "222 µL/min/mg"}
{"Structure (SMILES)": "O=C1NC(CF)(CF)C(=O)N1c1ccc(F)c(C(F)(F)F)c1", "microsomal CLint": "< 7 µL/min/mg"}
{"Structure (SMILES)": "NCCCOCC(=O)N1CCC[C@H](C(=O)NCc2nc(-c3ccc(C4CC4)cc3)cs2)C1", "concentration": "0.5 µM", "microsomal CLint": "11 µL/min/mg"}
{"Structure (SMILES)": "O=c1c2c(F)cc(Cl)cc2[nH]c2cccc(Oc3ccc(OC(F)(F)F)cc3)c12", "concentration": "1 µM", "pH": "pH 7.4", "microsomal CLint": "5.86 µL/min/mg"}
{"Structure (SMILES)": "Cc1ccc(Oc2ccc(NC(=O)CN(C)c3ccccc3N3CCCC3=O)cc2)cc1", "microsomal CLint": "383 µL/min/mg"}
{"Structure (SMILES)": "CCS(=O)(=O)N1CCC2(CC1)NC(=O)N(c1ccc(F)c(C(F)(F)F)c1)C2=O", "microsomal CLint": "< 7 µL/min/mg"}
{"Structure (SMILES)": "COc1cnc(Nc2cnnc3ccc(-c4ccc(N5CCN(C)CC5)cc4)cc23)nc1", "microsomal CLint": "93 µL/min/mg"}
{"Structure (SMILES)": "O=c1c2c([nH]c3ccc(Oc4ccc(OC(F)(F)F)cc4)cc13)CCCC2", "concentration": "1 µM", "pH": "pH 7.4", "microsomal CLint": "55.3 µL/min/mg"}
{"Structure (SMILES)": "CC(C)N(c1ccc(C#N)cc1)c1ccc(NC(=O)CN(C)c2ccccc2N2CCCC2=O)cn1", "microsomal CLint": "309 µL/min/mg"}
{"Structure (SMILES)": "O=C1NC2(CCS(=O)(=O)CC2)C(=O)N1c1ccc(F)c(C(F)(F)F)c1", "microsomal CLint": "< 7 µL/min/mg"}
{"Structure (SMILES)": "COc1ccc(Oc2ccc3c(=O)c4c(F)cc(Cl)cc4[nH]c3c2)cc1", "concentration": "1 µM", "pH": "pH 7.4", "microsomal CLint": "12.3 µL/min/mg"}
{"Structure (SMILES)": "CN(CC(=O)Nc1ccc(N(C)c2ccc(Cl)c(F)c2)cc1)c1ccccc1N1CCCC1=O", "microsomal CLint": "218 µL/min/mg"}
{"Structure (SMILES)": "O=c1c2ccc(Oc3ccc(OC(F)(F)F)cc3)cc2[nH]c2ccc(F)c(Cl)c12", "concentration": "1 µM", "pH": "pH 7.4", "microsomal CLint": "7.54 µL/min/mg"}
{"Structure (SMILES)": "CCN(c1ccc(C)cc1)c1ccc(NC(=O)CN(C)c2ccccc2N2CCCC2=O)cn1", "microsomal CLint": "408 µL/min/mg"}
{"Structure (SMILES)": "O=C1c2ccccc2C(=O)N1CCCN1CCN(C(c2ccc(F)cc2)c2ccc(F)cc2)CC1", "concentration": "100 ng/mL", "microsomal CLint": "39 µL/min/mg"}
{"Structure (SMILES)": "O=c1c2ccc(OCc3cccc(OC(F)(F)F)c3)cc2[nH]c2cc(Cl)cc(F)c12", "concentration": "1 µM", "pH": "pH 7.4", "microsomal CLint": "16.1 µL/min/mg"}
{"Structure (SMILES)": "CCN(CC)CCNC(=O)c1c(C)[nH]c(/C=C2\\C(=O)Nc3ccc(F)cc32)c1C", "concentration": "1 µM", "pH": "pH 7.4", "microsomal CLint": "25.6 µL/min/mg"}
{"Structure (SMILES)": "Cc1ccc(N(C)c2ccc(NC(=O)CN(C)c3ccccc3N3CCCC3=O)cc2)cc1", "microsomal CLint": "347 µL/min/mg"}
{"Structure (SMILES)": "O=c1c2ccccc2[nH]c2cc(Oc3ccc(OC(F)(F)F)cc3)ccc12", "concentration": "1 µM", "pH": "pH 7.4", "microsomal CLint": "20.9 µL/min/mg"}
{"Structure (SMILES)": "CC(C)NCCOCC(=O)N1CCC[C@H](C(=O)NCc2nc(-c3ccc(C(F)(F)F)cc3)cs2)C1", "concentration": "0.5 µM", "microsomal CLint": "13 µL/min/mg"}
{"Structure (SMILES)": "Cc1ccc(N(c2ccc(NC(=O)CN(C)c3ccccc3N3CCCC3=O)cn2)C(C)C)cc1", "microsomal CLint": "270 µL/min/mg"}
